Test results taken from ChEMBL document CHEMBL4130635, “2,4-Diaminoquinazolines as Dual Toll-like Receptor (TLR) 7/8 Modulators for the Treatment of Hepatitis B Virus” (J Med Chem, 2018).
Activity calls are given as the source filed them. No cut-off for these calls is given here.

Experiments:
[1] = test system: Toll-like receptor 7/8 (Homo sapiens); test: Agonist activity at TLR7/8 in human PBMCs assessed as decrease in HBeAg levels in human hepatocytes infected with HBV genotype C for 12 days followed by exposure to conditioned supernatant from up to 5 uM compound treated PBMCs measured after 42 days
[2] = Intrinsic clearance in human liver microsomes assessed per mg protein at 1 uM up to 60 mins; assay type: ADME, microsome; conditions: read-out: CLH
[3] = test system: Liver; test: Effect on cytokine profile in C57BL/6J mouse liver assessed as IL-12p70 levels at 10 mg/kg, po by multiplex assay (reference value: 5 pg/g); assay type: functional
Summary of the method: (§1)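 Single oral gavage in 20% HP-β-CD to healthy C57BL/6 mice, groups of 15 at 0.3, 1, 3, 10 or 30 mg/kg. Three mice per group sacrificed at 0.5, 1, 2, 4 or 7 h. Plasma and liver cytokines by multiplex, maximum level reported, rounded to nearest multiple of 5.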

[4] = test system: Cynomolgus monkey; test: Activation of Kupffer cells in cynomolgus monkey liver at 30 mg/kg, po after 72 hrs by CD68 staining-based immunohistochemical analysis; assay type: functional, organism-based; conditions: Macaca fascicularis
Summary of the method: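 Three 2.5-year-old male naive cynomolgus monkeys were dosed orally at 30 mg/kg and euthanized 72 h later. FFPE liver sections were stained for CD68 by IHC, alongside sections from unrelated control animals. Positive cells were counted over a 30 mm² area and expressed per mm². Statistics used a one-tailed t test with Welch correction.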

[5] = Stability in mouse hepatocytes assessed compound turnover at 1 uM after 60 mins; assay type: ADME, cell-based, Hepatocyte; conditions: read-out: Drug metabolism
[6] = Cmax in C57BL/6J mouse plasma at 1 mg/kg, po by LC-MS analysis; assay type: ADME, organism-based; parameters: dose 1 mg/kg, route oral
Summary of the method: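 Healthy C57BL/6 mice, groups of 15, given a single oral dose (0.3, 1, 3, 10 or 30 mg/kg) in 20% HP-β-CD. Blood drawn at 0.5 h. Three mice per group sacrificed at 0.5, 1, 2, 4 or 7 h, and compound in plasma and liver measured by LC−MS. Values rounded to whole numbers.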

[7] = biological target: T1, Toll-like receptor 8 (Homo sapiens) (UniProt Q9NR97); test: Agonist activity at human TLR8 expressed in HEK293 cells assessed as induction of receptor activation incubated for 6 hrs by NF-kappaB-luciferase reporter gene assay; assay type: cell-based
T1 sequence (whole entry): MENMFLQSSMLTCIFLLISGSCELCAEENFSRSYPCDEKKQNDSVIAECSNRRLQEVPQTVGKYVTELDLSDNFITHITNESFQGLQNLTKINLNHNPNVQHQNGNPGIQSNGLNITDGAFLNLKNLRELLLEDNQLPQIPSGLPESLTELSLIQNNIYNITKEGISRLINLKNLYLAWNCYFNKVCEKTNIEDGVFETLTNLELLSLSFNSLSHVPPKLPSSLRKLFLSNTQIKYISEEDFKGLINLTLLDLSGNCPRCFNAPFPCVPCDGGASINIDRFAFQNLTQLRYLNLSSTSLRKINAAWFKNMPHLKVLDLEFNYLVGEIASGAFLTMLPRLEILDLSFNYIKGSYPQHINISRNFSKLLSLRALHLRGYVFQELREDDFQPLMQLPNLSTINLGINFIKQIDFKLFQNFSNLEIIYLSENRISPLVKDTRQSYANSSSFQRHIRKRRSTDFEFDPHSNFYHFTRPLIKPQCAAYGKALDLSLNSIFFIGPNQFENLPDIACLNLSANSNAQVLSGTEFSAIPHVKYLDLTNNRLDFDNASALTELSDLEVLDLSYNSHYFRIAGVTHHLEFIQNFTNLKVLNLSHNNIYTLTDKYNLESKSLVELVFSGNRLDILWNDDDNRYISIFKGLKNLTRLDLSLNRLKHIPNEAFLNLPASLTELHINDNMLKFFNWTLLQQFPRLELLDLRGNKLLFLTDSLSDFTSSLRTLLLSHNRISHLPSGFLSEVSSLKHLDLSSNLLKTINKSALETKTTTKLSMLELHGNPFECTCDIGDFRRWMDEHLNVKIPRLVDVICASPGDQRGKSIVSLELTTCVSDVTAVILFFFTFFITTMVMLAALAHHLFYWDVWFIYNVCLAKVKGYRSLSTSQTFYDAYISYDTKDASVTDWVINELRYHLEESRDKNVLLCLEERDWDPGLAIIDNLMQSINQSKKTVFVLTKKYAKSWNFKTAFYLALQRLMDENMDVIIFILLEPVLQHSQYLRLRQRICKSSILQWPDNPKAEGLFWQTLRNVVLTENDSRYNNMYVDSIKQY

[8] = Stability in human hepatocytes assessed compound turnover at 1 uM after 60 mins; assay type: ADME, cell-based, Hepatocyte; conditions: read-out: Drug metabolism
[9] = biological target: T2, TLR7 and TLR8 (Homo sapiens) (UniProt Q9NYK1+Q9NR97); test: Agonist activity at TLR7/8 in human PBMCs co-cultured with primary human hepatocytes infected with HBV genotype C for 12 days assessed as increase in TNFalpha levels up to 5 uM measured after 42 days
[10] = test system: Liver; test: Effect on cytokine profile in C57BL/6J mouse liver assessed as IFNgamma levels at 1 mg/kg, po by multiplex assay; assay type: functional, organism-based
Summary of the method: as §1

[11] = test system: Cynomolgus monkey; test: Activation of monocytes in cynomolgus monkey plasma assessed as upregulation of IL1Ra levels at 1 mg/kg, po after 24 hrs by Luminex assay (reference value: 320 pg/ml); assay type: functional, Macaca fascicularis
[12] = Cmax in cynomolgus monkey plasma at 9 mg/kg, po by LC-MS analysis; assay type: ADME, organism-based, Macaca fascicularis; parameters: dose 9 mg/kg, route oral
Summary of the method: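 Healthy cynomolgus monkeys received oral doses of 1, 3, 9 and 30 mg/kg, with a 2-week wash-out between doses. Systemic compound concentrations by LC−MS at 0.25, 0.5, 1, 2, 4, 8 and 24 h postdose.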

[13] = test system: Cynomolgus monkey; test: Proinflammatory activity in cynomolgus monkey plasma assessed as IL-6 levels at 9 mg/kg, po after 24 hrs by Luminex assay (reference value: 80 pg/ml); assay type: functional, Macaca fascicularis
[14] = test system: Liver; test: Effect on cytokine profile in C57BL/6J mouse liver assessed as IL-12p70 levels at 30 mg/kg, po by multiplex assay (reference value: 5 pg/g); assay type: functional
Summary of the method: as §1

[15] = biological target: T2, TLR7 and TLR8 (Homo sapiens); test: Agonist activity at TLR7/8 in human PBMCs co-cultured with primary human hepatocytes infected with HBV genotype C for 12 days assessed as increase in IL-1beta levels up to 5 uM measured after 42 days
[16] = test system: Liver; test: Proinflammatory activity in C57BL/6J mouse liver assessed as IL-1beta levels at 3 mg/kg, po by multiplex assay; assay type: functional
[17] = test system: Plasma; test: Effect on cytokine profile in C57BL/6J mouse plasma assessed as IFNgamma levels at 30 mg/kg, po by multiplex assay; assay type: functional
Summary of the method: as §1

[18] = Intrinsic clearance in cynomolgus monkey liver microsomes assessed per mg protein at 1 uM up to 60 mins; assay type: ADME, Macaca fascicularis, microsome; conditions: read-out: CLH
Summary of the method: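 Cynomolgus monkey liver microsomes at 1 mg/mL microsomal protein, incubated at 37 °C with 1 μM test compound. Serial samples taken at intervals up to 60 min and analysed for remaining compound concentration to derive intrinsic clearance, expressed as (μL/min)/mg protein and rounded to the nearest whole number.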

[19] = test system: Cynomolgus monkey; test: Toxicity in cynomolgus monkey assessed as change in body temperature up to 30 mg/kg, po; assay type: organism-based, Macaca fascicularis; conditions: in vivo

T2 sequence (Q9NYK1 whole entry, looked up, one chain of several): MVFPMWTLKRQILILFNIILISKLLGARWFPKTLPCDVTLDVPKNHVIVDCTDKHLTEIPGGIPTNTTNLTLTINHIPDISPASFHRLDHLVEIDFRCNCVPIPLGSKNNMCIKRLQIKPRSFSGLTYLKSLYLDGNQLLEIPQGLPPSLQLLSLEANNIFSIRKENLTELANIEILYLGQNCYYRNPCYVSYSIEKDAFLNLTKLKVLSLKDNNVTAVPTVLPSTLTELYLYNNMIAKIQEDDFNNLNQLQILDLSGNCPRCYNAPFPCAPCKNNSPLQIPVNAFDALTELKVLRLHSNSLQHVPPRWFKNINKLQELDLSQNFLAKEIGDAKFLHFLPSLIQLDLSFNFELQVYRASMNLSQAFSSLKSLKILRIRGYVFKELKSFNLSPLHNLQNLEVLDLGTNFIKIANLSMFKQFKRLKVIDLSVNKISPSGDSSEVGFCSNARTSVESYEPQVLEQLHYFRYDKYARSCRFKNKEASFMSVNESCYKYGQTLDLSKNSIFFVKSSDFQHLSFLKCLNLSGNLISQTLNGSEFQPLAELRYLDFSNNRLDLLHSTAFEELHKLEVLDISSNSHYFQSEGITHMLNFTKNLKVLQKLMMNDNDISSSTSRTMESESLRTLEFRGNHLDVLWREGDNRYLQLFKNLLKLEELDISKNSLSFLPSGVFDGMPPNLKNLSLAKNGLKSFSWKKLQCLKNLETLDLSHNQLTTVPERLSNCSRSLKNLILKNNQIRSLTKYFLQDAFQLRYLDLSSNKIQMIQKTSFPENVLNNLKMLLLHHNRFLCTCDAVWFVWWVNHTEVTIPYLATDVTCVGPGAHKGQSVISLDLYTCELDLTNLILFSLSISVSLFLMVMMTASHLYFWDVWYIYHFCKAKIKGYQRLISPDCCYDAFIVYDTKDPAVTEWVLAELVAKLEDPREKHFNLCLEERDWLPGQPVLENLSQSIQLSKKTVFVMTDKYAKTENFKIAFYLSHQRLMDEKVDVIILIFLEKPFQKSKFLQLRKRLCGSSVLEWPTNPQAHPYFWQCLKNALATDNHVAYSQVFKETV

## CCC[C@@H](CCO)Nc1nc(N)nc2c(F)cccc12
[1]
  Activity: Dose-dependent effect
[2]
  microsomal CLint at 1 µM: 8 µL/min/mg
[3]
  Activity: 790 pg/g
[4]
  Activity: Active
[5]
  metabolised at 1 h, 1 µM: 99%
[6]
  Cmax: 0.009 µg/mL
[7]
  MEC: 0.16 µM
[8]
  metabolised at 1 h, 1 µM: 35%
[9]
  Activity: Active
[10]
  Activity: Below limit of detection
[11]
  Activity: 805 pg/mL
[12]
  Cmax: 0.815 µg/mL
[13]
  Activity: 2265 pg/mL
[14]
  Activity: 2340 pg/g
[15]
  Activity: Active
[16]
  Activity: 22925 pg/g
[17]
  Activity: 1010 pg/mL
[18]
  microsomal CLint at 1 µM: 16 µL/min/mg
[19]
  Activity: Non-Toxic
